Experimental data collected from several papers.
Target: Serine/threonine-protein kinase PLK1 (PLK1, Homo sapiens, UniProt P53350)

| SMILES | observed | action | technique | tested at | quantity | value |
| --- | --- | --- | --- | --- | --- | --- |
| CCCCC(=O)Nc1ccc(-c2ccc3ncn(CCC)c(=O)c3c2)cn1 | binding |  | competition with immobilised ligand | 0.5 µM | remaining binding | 100% |
| Cc1ccc(NC(=O)c2ccnc(C(F)(F)F)c2)cc1-c1cc(OCCO)nc(N2CCOCC2)c1 | binding |  |  | 1 µM | remaining binding | 94% |
| CC#CC(=O)N1CCC[C@H]1c1nc(-c2ccc(C(=O)Nc3ccccn3)cc2)c2c(N)nccn12 | enzyme activity | inhibitor |  | 1 µM | inhibition | 36% |
| COc1ccc2oc(-c3ccc4nc(N)oc4c3)c/c(=N\c3ccccc3NC(=O)CCN)c2c1 | binding |  |  | 1 µM | remaining binding | 98% |
| N#Cc1ccc(NC(=O)Nc2ccccc2)cc1 | cell-free assay |  | competition with immobilised ligand | 25 µM | remaining binding | 93% |
| C=CC(=O)N1CCC([C@@H]2CCNc3c(C(N)=O)c(-c4ccc(Oc5ccccc5)cc4)nn32)CC1 | enzyme activity | inhibitor |  | 1 µM | inhibition | 31% |
| COc1ccc2[nH]c3c4[nH]c5ccc(OC)cc5c4c4c(c3c2c1)C(=O)NC4=O | binding |  |  | 1 µM | remaining binding | 90% |
| C1=C/COCc2cc(ccc2OCCN2CCCC2)Nc2nccc(n2)-c2cccc(c2)COC/1 | binding |  |  | 0.1 µM | remaining binding | 100% |
